Results taken from article PMC9476207 (ACS Omega, 2022).

How the values were obtained:
Test in all cases: NCI-60 single-dose antiproliferative screen
Type in all cases: cell-based
K-562 = conditions: Homo sapiens, K562, 48 h, read-out: growth percent
Method in brief: (§1)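 NCI-60 protocol. Lines were grown in RPMI 1640 with 5% FBS and 2 mM L-glutamine, plated and incubated 24 h at 37 °C; time-zero plates were TCA-fixed. The test compound was dissolved in DMSO, diluted in medium with 50 μg/mL gentamicin and given once at a final 10^-5 M (DMSO control) for 48 h. Cells were fixed with cold TCA (1 h, 4 °C) and stained with 0.4% SRB in 1% acetic acid for 10 min. Dye was dissolved in 10 mM Trizma base and read at 515 nm. Growth percent was calculated from time-zero, test and control ODs.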

RPMI-8226 = conditions: Homo sapiens, RPMI-8226, 48 h, read-out: growth percent
Method in brief: as §1

SR = conditions: Homo sapiens, 48 h, read-out: growth percent
Method in brief: (§2)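 Cells grown in RPMI 1640 with 5% FBS and 2 mM L-glutamine, plated and held 24 h at 37 °C; time-zero plates TCA-fixed. DMSO stocks were diluted in gentamicin-containing medium to a final 10^-5 M, with a DMSO-only control. Exposure 48 h, 5% CO2. Adherent cells TCA-fixed 1 h at 4 °C, stained with 0.4% SRB, solubilised in 10 mM Trizma base, read at 515 nm. Growth percent derived from ODtzero, ODtest and ODctrl.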

EKVX = conditions: Homo sapiens, 48 h, read-out: growth percent
Method in brief: as §1

HOP-92 = conditions: Homo sapiens, HOP-92, 48 h, read-out: growth percent
Method in brief: as §1

NCI-H226 = conditions: Homo sapiens, NCI-H226, 48 h, read-out: growth percent
Method in brief: as §1

NCI-H23 = conditions: Homo sapiens, NCI-H23, 48 h, read-out: growth percent
Method in brief: as §1

NCI-H460 = conditions: Homo sapiens, NCI-H460, 48 h, read-out: growth percent
Method in brief: as §1

NCI-H522 = conditions: Homo sapiens, NCI-H522, 48 h, read-out: growth percent
Method in brief: as §1

COLO205 = conditions: Homo sapiens, COLO 205, 48 h, read-out: growth percent
Method in brief: as §1

HCC-2998 = conditions: Homo sapiens, HCC 2998, 48 h, read-out: growth percent
Method in brief: as §1

HCT-15 = conditions: Homo sapiens, HCT-15, 48 h, read-out: growth percent
Method in brief: as §1

HT29 = conditions: Homo sapiens, HT-29, 48 h, read-out: growth percent
Method in brief: as §1

KM12 = conditions: Homo sapiens, KM12, 48 h, read-out: growth percent
Method in brief: as §1

SF-295 = conditions: Homo sapiens, SF-295, 48 h, read-out: growth percent
Method in brief: as §1

SNB-19 = conditions: Homo sapiens, SNB-19, 48 h, read-out: growth percent
Method in brief: as §2

U251 = conditions: Homo sapiens, U-251, 48 h, read-out: growth percent
Method in brief: as §2

LOX IMVI = conditions: Homo sapiens, 48 h, read-out: growth percent
Method in brief: as §1

MALME-3M = conditions: Homo sapiens, 48 h, read-out: growth percent
Method in brief: as §1

MDA-MB-435 = conditions: Homo sapiens, MDA-MB-435, 48 h, read-out: growth percent
Method in brief: as §1

SK-MEL-2 = conditions: Homo sapiens, SK-MEL-2, 48 h, read-out: growth percent
Method in brief: as §2

SK-MEL-5 = conditions: Homo sapiens, SK-MEL-5, 48 h, read-out: growth percent
Method in brief: as §2

UACC-62 = conditions: Homo sapiens, UACC-62, 48 h, read-out: growth percent
Method in brief: as §2

OVCAR-5 = conditions: Homo sapiens, OVCAR-5, 48 h, read-out: growth percent
Method in brief: as §1

NCI/ADR-RES = conditions: Homo sapiens, 48 h, read-out: growth percent
Method in brief: as §1

SK-OV-3 = conditions: Homo sapiens, SK-OV-3, 48 h, read-out: growth percent
Method in brief: as §2

786-0 = conditions: Homo sapiens, 786-0, 48 h, read-out: growth percent
Method in brief: as §1

CAKI-1 = conditions: Homo sapiens, CAKI-1, 48 h, read-out: growth percent
Method in brief: as §1

RXF 393 = conditions: Homo sapiens, RXF 393, 48 h, read-out: growth percent
Method in brief: as §1

TK-10 = conditions: Homo sapiens, TK-10, 48 h, read-out: growth percent
Method in brief: as §2

UO-31 = conditions: Homo sapiens, UO-31, 48 h, read-out: growth percent
Method in brief: as §2

MCF-7 = conditions: Homo sapiens, MCF7, 48 h, read-out: growth percent
Method in brief: as §1

HS 578T = conditions: Homo sapiens, 48 h, read-out: growth percent
Method in brief: as §1

BT-549 = conditions: Homo sapiens, BT-549, 48 h, read-out: growth percent
Method in brief: as §1

T-47D = conditions: Homo sapiens, T47D, 48 h, read-out: growth percent
Method in brief: as §2

MDA-MB-468 = conditions: Homo sapiens, MDA-MB-468, 48 h, read-out: growth percent
Method in brief: as §1

In the case of `COc1cc(CNC(=O)CCCC/C=C/C(C)C)ccc1OCc1cn(-c2cccc(Cl)c2)nn1` [14b, (E)-N-(4-((1-(3-Chlorophenyl)-1H-1,2,3-triazol-4-yl)methoxy)-3-methoxybenzyl)-8-methylnon-6-enamide], the activity at 10 µM (K-562) is reported as 84.9%, the activity at 10 µM (RPMI-8226) is reported as 86.3% and the activity at 10 µM (SR) is reported as 85.6%. For the same molecule, the activity at 10 µM (EKVX) was 80.8%, the activity at 10 µM (HOP-92) was 62.4% and the activity at 10 µM (NCI-H226) was 86.5%. It also gave an activity at 10 µM (NCI-H23) of 87.2%, an activity at 10 µM (NCI-H460) of 84.1% and an activity at 10 µM (NCI-H522) of 69.2%. The activity at 10 µM (COLO205) was 102%, the activity at 10 µM (HCC-2998) was 104% and the activity at 10 µM (HCT-15) was 91.3%. The activity at 10 µM (HT29) was 99.2%, the activity at 10 µM (KM12) was 98.6% and the activity at 10 µM (SF-295) was 90.5%. For the same molecule, the activity at 10 µM (SNB-19) was 60%, the activity at 10 µM (U251) was 69.1% and the activity at 10 µM (LOX IMVI) was 89.4%. It also gave an activity at 10 µM (MALME-3M) of 98.7%, an activity at 10 µM (MDA-MB-435) of 98.6% and an activity at 10 µM (SK-MEL-2) of 86.7%. The activity at 10 µM (SK-MEL-5) was 91.2%, the activity at 10 µM (UACC-62) was 75% and the activity at 10 µM (OVCAR-5) was 99.8%. The activity at 10 µM (NCI/ADR-RES) was 76.6%, the activity at 10 µM (SK-OV-3) was 78.8% and the activity at 10 µM (786-0) was 76.8%. It also gave an activity at 10 µM (CAKI-1) of 79.6%, an activity at 10 µM (RXF 393) of 91% and an activity at 10 µM (TK-10) of 106%. The activity at 10 µM (UO-31) was 72.2%, the activity at 10 µM (MCF-7) was 86.9% and the activity at 10 µM (HS 578T) was 74.8%. The activity at 10 µM (BT-549) was 99.3%, the activity at 10 µM (T-47D) was 81.1% and the activity at 10 µM (MDA-MB-468) was 74.7%.
`COc1cc(CNC(=O)CCCC/C=C/C(C)C)ccc1OCc1cn(-c2ccc(Cl)cc2)nn1` [14a, (E)-N-(4-((1-(4-Chlorophenyl)-1H-1,2,3-triazol-4-yl)methoxy)-3-methoxybenzyl)-8-methylnon-6-enamide] was tested, and the activity at 10 µM (K-562) was 66.7%, the activity at 10 µM (RPMI-8226) was 60.8% and the activity at 10 µM (SR) was 73.5%. The activity at 10 µM (EKVX) was 72%, the activity at 10 µM (HOP-92) was 77.1% and the activity at 10 µM (NCI-H226) was 70.4%. It also gave an activity at 10 µM (NCI-H23) of 78.7%, an activity at 10 µM (NCI-H460) of 79.9% and an activity at 10 µM (NCI-H522) of 65.7%. For the same molecule, the activity at 10 µM (COLO205) was 108%, the activity at 10 µM (HCC-2998) was 113% and the activity at 10 µM (HCT-15) was 91.8%. For the same molecule, the activity at 10 µM (HT29) was 88.4%, the activity at 10 µM (KM12) was 95.6% and the activity at 10 µM (SF-295) was 88.3%. For the same molecule, the activity at 10 µM (SNB-19) was 87.7%, the activity at 10 µM (U251) was 86.9% and the activity at 10 µM (LOX IMVI) was 85.6%. The activity at 10 µM (MALME-3M) was 97.8%, the activity at 10 µM (MDA-MB-435) was 99.3% and the activity at 10 µM (SK-MEL-2) was 102%. For the same molecule, the activity at 10 µM (SK-MEL-5) was 77.6%, the activity at 10 µM (UACC-62) was 67.8% and the activity at 10 µM (OVCAR-5) was 100%. The activity at 10 µM (NCI/ADR-RES) was 78.1%, the activity at 10 µM (SK-OV-3) was 91.6% and the activity at 10 µM (786-0) was 92.5%. It also gave an activity at 10 µM (CAKI-1) of 89%, an activity at 10 µM (RXF 393) of 98% and an activity at 10 µM (TK-10) of 99.3%. It also gave an activity at 10 µM (UO-31) of 76.6%, an activity at 10 µM (MCF-7) of 84.9% and an activity at 10 µM (HS 578T) of 90.3%. It also gave an activity at 10 µM (BT-549) of 86.8%, an activity at 10 µM (T-47D) of 71% and an activity at 10 µM (MDA-MB-468) of 64.9%.
`COc1cc(CNC(=O)CCCC/C=C/C(C)C)ccc1OCc1cn(-c2ccc(C#N)cc2)nn1` [14j, (E)-N-(4-((1-(4-Cyanophenyl)-1H-1,2,3-triazol-4-yl)methoxy)-3-methoxybenzyl)-8-methylnon-6-enamide] showed an activity at 10 µM (K-562) of 75.4%, an activity at 10 µM (RPMI-8226) of 65.4% and an activity at 10 µM (SR) of 76.3%. The activity at 10 µM (EKVX) was 90.8%, the activity at 10 µM (HOP-92) was 80.5% and the activity at 10 µM (NCI-H226) was 100%. The activity at 10 µM (NCI-H23) was 72.1%, the activity at 10 µM (NCI-H460) was 93% and the activity at 10 µM (NCI-H522) was 88.2%. It also gave an activity at 10 µM (COLO205) of 117%, an activity at 10 µM (HCC-2998) of 94.5% and an activity at 10 µM (HCT-15) of 83.5%. The activity at 10 µM (HT29) was 95.6%, the activity at 10 µM (KM12) was 91.5% and the activity at 10 µM (SF-295) was 102%. It also gave an activity at 10 µM (SNB-19) of 81.9%, an activity at 10 µM (U251) of 91.2% and an activity at 10 µM (LOX IMVI) of 78.2%. The activity at 10 µM (MALME-3M) was 102%, the activity at 10 µM (MDA-MB-435) was 108% and the activity at 10 µM (SK-MEL-2) was 98.4%. The activity at 10 µM (SK-MEL-5) was 87%, the activity at 10 µM (UACC-62) was 81.8% and the activity at 10 µM (OVCAR-5) was 95.3%. The activity at 10 µM (NCI/ADR-RES) was 79.7%, the activity at 10 µM (SK-OV-3) was 88.2% and the activity at 10 µM (786-0) was 91.7%. The activity at 10 µM (CAKI-1) was 74.6%, the activity at 10 µM (RXF 393) was 90.8% and the activity at 10 µM (TK-10) was 91.8%. The activity at 10 µM (UO-31) was 112%, the activity at 10 µM (MCF-7) was 103% and the activity at 10 µM (HS 578T) was 95%. For the same molecule, the activity at 10 µM (BT-549) was 91.2%, the activity at 10 µM (T-47D) was 76.8% and the activity at 10 µM (MDA-MB-468) was 74.9%.
